The source of these data is ChEMBL document CHEMBL3227919, “Development of ethyl 3,4-dihydro-4-oxopyrimido[4,5-b]quinoline-2-carboxylate, a new prototype with oral antiallergy activity” (1979).

Experiment [1] relates to Rattus norvegicus. As to the kind of experiment: Antiallergic activity in po dosed Wistar Charles River rat assessed as inhibition of histamine-induced passive cutaneous anaphylaxis. Type of experiment: functional.
Experiment [2] relates to Rattus norvegicus. The experiment is described as follows: Antiallergic activity in Wistar Charles River rat assessed as inhibition of histamine-induced passive cutaneous anaphylaxis at 1 mg/kg, iv relative to control. It counts as functional.
Experiment [3] has as its system Rattus norvegicus. As to the kind of experiment: Antiallergic activity in Wistar Charles River rat assessed as inhibition of histamine-induced passive cutaneous anaphylaxis at 10 mg/kg, iv relative to control. It counts as functional.
The test system of experiment [4] is Rattus norvegicus. The experiment is described as follows: Antiallergic activity in Wistar Charles River rat assessed as inhibition of histamine-induced passive cutaneous anaphylaxis at 100 mg/kg, po relative to control. It counts as functional.
Experiment [5] deals with Rattus norvegicus. As to the kind of experiment: Antiallergic activity in Wistar Charles River rat assessed as inhibition of histamine-induced passive cutaneous anaphylaxis at 0.1 mg/kg, iv relative to control. Type of experiment: functional.
Experiment [6] has as its system Rattus norvegicus. The experiment is described as follows: Antiallergic activity in Wistar Charles River rat assessed as inhibition of histamine-induced passive cutaneous anaphylaxis at 1 mg/kg, po relative to control. It counts as functional.
Experiment [7] has as its system Rattus norvegicus. The experiment is described as follows: Antiallergic activity in Wistar Charles River rat assessed as inhibition of histamine-induced passive cutaneous anaphylaxis at 3 mg/kg, po relative to control. It counts as functional.
Experiment [8] concerns Rattus norvegicus. As to the kind of experiment: Antiallergic activity in Wistar Charles River rat assessed as inhibition of histamine-induced passive cutaneous anaphylaxis at 10 mg/kg, po relative to control. It counts as functional.
Experiment [9] concerns Rattus norvegicus. The experiment is described as follows: Antiallergic activity in Wistar Charles River rat assessed as inhibition of histamine-induced passive cutaneous anaphylaxis at 30 mg/kg, po relative to control. It counts as functional.
Experiment [10] deals with Rattus norvegicus. As to the kind of experiment: Inhibition of carrageenan-induced foot edema in rat at 10 mg/kg, po. It counts as functional, organism-based. Set-up: dose 10 mg/kg.
For a further experiment, the system named is Cavia porcellus. As to the kind of experiment: Inhibition of histamine-induced bronchoconstriction in guinea pig up to 100 mg/kg, po. Type of experiment: functional, organism-based. Set-up: dose 100 mg/kg.
The subject of experiment [11] is Rattus norvegicus. The experiment is described as follows: Antiallergic activity in po dosed rat assessed as inhibition of passive cutaneous anaphylaxis. It counts as functional.
Experiment [12] concerns Rattus norvegicus. The experiment is described as follows: Antiallergic activity in Wistar Charles River rat assessed as inhibition of histamine-induced passive cutaneous anaphylaxis at 3 mg/kg, iv relative to control. It counts as functional.
Experiment [13] concerns Rattus norvegicus. The experiment is described as follows: Antiallergic activity in po dosed rat assessed as inhibition of antigen-induced passive cutaneous anaphylaxis. It counts as functional.
Experiment [14] concerns Rattus norvegicus. The experiment is described as follows: Antiallergic activity in po dosed rat assessed as inhibition of antigen-induced passive cutaneous anaphylaxis relative to DSCG. It counts as functional.
Experiment [15] has as its system Homo sapiens. The experiment is described as follows: Antiallergic activity in po dosed human assessed as concentration required to inhibit antigen-induced clinical asthma. It counts as functional.
The subject of experiment [16] is Rattus norvegicus. As to the kind of experiment: Antiallergic activity in Wistar Charles River rat assessed as inhibition of histamine-induced passive cutaneous anaphylaxis at 50 mg/kg, ip relative to control. Type of experiment: functional. To be noted: route intraperitoneal.
In experiment [17] the test system is Rattus norvegicus. The experiment is described as follows: Antiallergic activity in Wistar Charles River rat assessed as inhibition of histamine-induced passive cutaneous anaphylaxis at 30 mg/kg, iv relative to control. It counts as functional.
The test system of experiment [18] is Rattus norvegicus. As to the kind of experiment: Antiallergic activity in po dosed Wistar rat assessed as inhibition of ovalbumin-induced passive cutaneous anaphylaxis. Type of experiment: functional. The procedure, abridged: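 Male Charles River Wistar rats, 170-210 g. Reaginic egg-albumin antiserum was raised with Bordetella pertussis or Al(OH)3, then diluted to give a 15-mm wheal and injected intradermally (0.1 mL) into shaved back skin. After 48 h, drug or saline was given, then 2.5 mg Evans blue plus 5 mg egg albumin in saline. Each site was scored as diameter (mm) × dye-intensity grade (0.5-4), summed per group of 5 or 7 rats and compared with saline controls.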

The subject of experiment [19] is Rattus norvegicus. The experiment is described as follows: Antiallergic activity in po dosed Wistar rat assessed as inhibition of ovalbumin-induced passive cutaneous anaphylaxis relative to DSCG. Type of experiment: functional.
Experiment [20] relates to Homo sapiens. The experiment is described as follows: Antiallergic activity in po dosed human assessed as oral active dose. Type of experiment: functional.
For experiment [21], the system named is Rattus norvegicus. The experiment is described as follows: Antiallergic activity in Wistar Charles River rat assessed as inhibition of histamine-induced passive cutaneous anaphylaxis at 30 mg/kg, ip relative to control. Type of experiment: functional. To be noted: route intraperitoneal.

Structures are written as SMILES. The source made the active and inactive calls. No cut-off for these calls is given here.

As to `CCOC(=O)c1nc(O)c2cc3ccccc3nc2n1`, the ED50 in the experiment with Rattus norvegicus [1] is 3 mg/kg. Besides, the inhibition in vivo at 1 mg/kg in the experiment with Rattus norvegicus [2] worked out at 98%; in the experiment on Rattus norvegicus [6], 12%. For the same compound, the inhibition entry with Rattus norvegicus [3], with Rattus norvegicus [10] and in the experiment with Cavia porcellus was “inactive” throughout. In addition, in the experiment with Rattus norvegicus [4], the inhibition in vivo at 100 mg/kg was 80%. Further, the inhibition in vivo at 0.1 mg/kg with Rattus norvegicus [5] is 47%. Besides, the inhibition in vivo at 3 mg/kg with Rattus norvegicus [7] came out at 53%. Further, the inhibition in vivo at 10 mg/kg in the experiment on Rattus norvegicus [8] worked out at 75%. For the same compound, the inhibition in vivo at 30 mg/kg in the experiment with Rattus norvegicus [9] came out at 72%.

Regarding `CCOC(=O)c1nc2cc(OC(=O)c3ccccc3)c(OC)cc2c(=O)[nH]1`, the inhibition in vivo at 10 mg/kg in the experiment with Rattus norvegicus [3] came out at 14%.

Consider `CCOC(=O)CCc1n[nH]c2ccc(CC)cc2c1=O`, for which the ED50 with Rattus norvegicus [11] is 4 mg/kg.

In the case of `O=C(O)c1nc2cc3ccccc3cc2c(=O)[nH]1`, the inhibition in vivo at 1 mg/kg in the experiment with Rattus norvegicus [2] was 14%. The inhibition in vivo at 3 mg/kg in the experiment on Rattus norvegicus [12] amounted to 36%. The inhibition in vivo at 10 mg/kg in the experiment with Rattus norvegicus [3] was 100%. Moreover, the inhibition in vivo at 100 mg/kg in the experiment on Rattus norvegicus [4] amounted to 0%.

Take `O=c1[nH]c(=O)c2cc3ccccc3nc2[nH]1`: the inhibition in vivo at 3 mg/kg in the experiment with Rattus norvegicus [12] came out at 41%.

With `CCOC(=O)c1nc2c(C(F)(F)F)cc(Cl)cc2c(=O)[nH]1`, in the experiment on Rattus norvegicus [3], the inhibition in vivo at 10 mg/kg was determined as 0%.

Take `O=c1[nH]cnc2cc3ccccc3cc12`: in the experiment with Rattus norvegicus [12], the inhibition in vivo at 3 mg/kg is 31%.

In the case of `O=c1[nH]cnc2nc3ccccc3cc12`, the inhibition in vivo at 3 mg/kg in the experiment on Rattus norvegicus [12] came to 33%. For the same compound, in the experiment with Rattus norvegicus [3], the inhibition in vivo at 10 mg/kg was 4%.

As for `CCCc1c2c(c(O)c3c(=O)cc(C(=O)O)oc13)CCCC2` [PROXICROMIL], in the experiment with Rattus norvegicus [13], the ED50 is 15.5 mg/kg. Also, the “fold change (FC)” value in the experiment with Rattus norvegicus [14] is recorded as 0.19. Further, the Activity in the experiment with Homo sapiens [15] amounted to 4.6 mg.

For `CCCOc1ccccc1-c1nc2[nH]nnc2c(=O)[nH]1` [ZAPRINAST], the ED50 with Rattus norvegicus [11] worked out at 0.2 mg/kg.

Consider `O=C(O)c1nc2c(Br)cc(Br)cc2c(=O)[nH]1`, for which the inhibition in vivo at 50 mg/kg in the experiment on Rattus norvegicus [16] was determined as 0%.

For `O=C(O)c1cc(=O)c2cc3c(=O)cc(C(=O)O)[nH]c3c(Cl)c2[nH]1`, in the experiment on Rattus norvegicus [13], the ED50 is under 25.5 mg/kg. Further, the “fold change (FC)” value in the experiment on Rattus norvegicus [14] turned out to be 50.

Regarding `O=C(O)c1nc2ccccc2c(=O)[nH]1`, the inhibition in vivo at 10 mg/kg in the experiment on Rattus norvegicus [3] came out at 52%.

As for `CCc1ccc2occ(-c3nnn[nH]3)c(=O)c2c1`, the median effective dose (ED50) with Rattus norvegicus [13] was found to be 7 mg/kg. For the same compound, the “fold change (FC)” value with Rattus norvegicus [14] was determined as 4.

For the compound `O=C(O)c1nc2nc3ccccc3cc2c(=O)[nH]1`, the inhibition in vivo at 1 mg/kg in the experiment with Rattus norvegicus [2] was 92%. For the same compound, the inhibition in vivo at 100 mg/kg with Rattus norvegicus [4] is 96%. The inhibition in vivo at 10 mg/kg in the experiment on Rattus norvegicus [8] worked out at 0%. The inhibition in vivo at 30 mg/kg with Rattus norvegicus [9] was determined as 57%.

Regarding `CCOC(=O)c1nc2cc(OC)c(OC)cc2c(=O)[nH]1`, in the experiment on Rattus norvegicus [17], the inhibition in vivo at 30 mg/kg was 80%. In addition, in the experiment on Rattus norvegicus [4], the outcome was inactive.

In the case of `O=C(O)c1nc2c(C(F)(F)F)cc(Cl)cc2c(=O)[nH]1`, the inhibition in vivo at 10 mg/kg in the experiment on Rattus norvegicus [3] amounted to 0%.

As to `Cc1cc2c(cc1C)C(=O)C([N+](=O)[O-])C2=O`, the ED50 in the experiment with Rattus norvegicus [18] was 1 mg/kg. Further, in the experiment on Rattus norvegicus [19], the “fold change (FC)” value was determined as 25. In addition, the Activity in the experiment on Homo sapiens [20] came to 2 mg/kg.

With `O=C([O-])c1cc(=O)c2c(OCC(O)COc3cccc4oc(C(=O)[O-])cc(=O)c34)cccc2o1.[Na+].[Na+]` [CROMOLYN SODIUM], the ED50 in the experiment with Rattus norvegicus [1] worked out at 1 mg/kg. Also, the inhibition in vivo at 1 mg/kg in the experiment on Rattus norvegicus [2] is 55%. In addition, the inhibition in vivo at 3 mg/kg with Rattus norvegicus [12] is 77%. Further, in the experiment with Rattus norvegicus [3], the inhibition in vivo at 10 mg/kg turned out to be 90%. In addition, in the experiment with Rattus norvegicus [17], the inhibition in vivo at 30 mg/kg came out at 99%. For the same compound, the outcome with Rattus norvegicus [4] was inactive. For the same compound, in the experiment on Rattus norvegicus [5], the inhibition in vivo at 0.1 mg/kg is 14%.

`COc1cc2nc(C(=O)O)[nH]c(=O)c2cc1OC`: the inhibition in vivo at 30 mg/kg with Rattus norvegicus [17] is 69%. Further, in the experiment on Rattus norvegicus [4], the outcome was inactive.

Take `CCOC(=O)c1nc2ncccc2c(=O)[nH]1`: the inhibition in vivo at 1 mg/kg in the experiment on Rattus norvegicus [2] came to 6%. In addition, the inhibition in vivo at 3 mg/kg in the experiment on Rattus norvegicus [12] amounted to 66%. Moreover, the inhibition in vivo at 10 mg/kg with Rattus norvegicus [3] worked out at 96%. Moreover, the result in the experiment on Rattus norvegicus [4] was inactive.

`O=C(O)CCc1nc2cc3ccccc3cc2c(=O)[nH]1`: the inhibition in vivo at 10 mg/kg in the experiment on Rattus norvegicus [3] stood at 7%.

Consider `O=C(O)c1nc2ccc([N+](=O)[O-])cc2c(=O)[nH]1`, for which the inhibition in vivo at 30 mg/kg in the experiment with Rattus norvegicus [17] is 67%.

Consider `COc1cccc2c(=O)c(CO)coc12`, for which, in the experiment on Rattus norvegicus [11], the ED50 came out at 2 mg/kg.

`CCOC(=O)c1nc2cc3ccccc3cc2c(=O)[nH]1`: the inhibition in vivo at 100 mg/kg in the experiment with Rattus norvegicus [4] worked out at 38%. In the experiment with Rattus norvegicus [21], the inhibition in vivo at 30 mg/kg was 27%.

As to `Cc1nc(O)c2cc3ccccc3cc2n1`, the inhibition in vivo at 3 mg/kg in the experiment on Rattus norvegicus [12] amounted to 15%.
